Data taken from ChEMBL document CHEMBL1140852, “Synthesis, biological evaluation and quantitative structure-activities relationship of flavonoids as vasorelaxant agents” (Bioorg Med Chem, 2009).

Columns and labels:
Aorta [1] = test: Vasorelaxant activity in Sprague-Dawley rat aorta assessed as inhibition of phenylephrine-induced contraction after 15 to 20 mins; type: functional, tissue-based
In short: (§1)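 Aortic rings from male Sprague-Dawley rats (4–6 months, ~250 g), equilibrated at least 1 h, then precontracted isometrically with PE (1 µM). Once contraction stabilized (~20 min), compounds were added cumulatively at 15–20 min intervals, up to 300 µM. Vehicle-treated control tissues were run in parallel. Relaxation is expressed as % of PE contraction (Emax), n = 4. EC50 was taken as 50% of maximum relaxation, from nonlinear regression of concentration-response curves.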

Aorta [2] = test: Vasorelaxant activity in Sprague-Dawley rat aorta assessed as inhibition of phenylephrine-induced contraction after 15 to 20 mins relative to phenylephrine; type: functional; in short: as §1

| EC50 (Aorta [1]) [µM] | EC50 (Aorta [1]; read-out: pEC50 (converted)) [µM] | SMILES | Emax (Aorta [2]) [%] |
| --- | --- | --- | --- |
| 36.8 | 36.3 | O=c1cc(-c2cccc(Br)c2)oc2cc(O)cc(O)c12 | 84.3 |
| 24 | 24 | C=CCc1c(O)cc(O)c(C(=O)/C=C/c2ccc(O)cc2)c1O | 108 |
| 89.1 | 89.1 | C=CCc1c(O)ccc(C(=O)/C=C/c2ccc(O)cc2)c1O | 73.4 |
| 81.7 | 81.3 | O=c1cc(-c2ccc3c(c2)OCO3)oc2cc(O)ccc12 | 82.1 |
| 51.3 | 51.3 | C=CCc1cc(O)cc2c(=O)cc(-c3ccc(O)cc3)oc12 | 67.3 |
| 37 | 36.3 | C=CCc1c(O)cc(O)c2c1OC(c1cccc(O)c1)CC2=O (racemic) | 97.8 |
| 9.4 | 9.33 | C=CCc1c(O)ccc2c1OC(c1ccc3c(c1)OCO3)CC2=O (racemic) | 96.6 |
| 26.9 | 26.9 | C=CCc1c(O)ccc2c1OC(c1ccc(O)cc1)CC2=O (racemic) | 87.2 |
| 42.4 | 43.7 | O=C1CC(c2cccc(Br)c2)Oc2cc(O)cc(O)c21 (racemic) | 93.5 |
| 38.5 | 38 | O=C1CC(c2cccc(Br)c2)Oc2ccc(O)cc21 (racemic) | 91.8 |
| 34.5 | 33.9 | C=CCc1cc(O)cc2c1OC(c1ccc(O)cc1)CC2=O (racemic) | 95.3 |
| 10.2 | 10.2 | C=CCc1cc(O)cc2c1OC(c1cccc(O)c1)CC2=O (racemic) | 90.2 |
| 4.6 | 4.68 | C=CCc1cc(O)cc2c1OC(c1ccc(Cl)cc1)CC2=O (racemic) | 95.1 |
| 20.1 | 20 | O=C1CC(c2ccc3c(c2)OCO3)Oc2cc(O)cc(O)c21 (racemic) | 97.2 |
| 32.1 | 32.4 | C=CCc1c(O)cc(O)c2c1OC(c1ccc(O)cc1)CC2=O (racemic) | 98.6 |
| 142 | 145 | C=CCc1c(O)ccc2c1OC(c1ccc(Cl)cc1)CC2=O (racemic) | 70.8 |

Further lines, the compound ahead of its results:

| SMILES | EC50 (Aorta [1]) [µM] | EC50 (Aorta [1]; read-out: pEC50 (converted)) [µM] | Emax (Aorta [2]) [%] |
| --- | --- | --- | --- |
| O=C(/C=C/c1cccc(Br)c1)c1c(O)cc(O)cc1O |  | 21.4 | 99.8 |
| C=CCc1cc(O)cc(C(=O)/C=C/c2ccc(O)cc2)c1O |  |  | 59.8 |
| O=C1/C(=C/c2cccc(Br)c2)Oc2cc(O)cc(O)c21 |  |  | 59.2 |
| C=CCc1c(O)ccc(C(=O)/C=C/c2ccc3c(c2)OCO3)c1O |  |  | 71.8 |
| O=C(/C=C/c1ccc2c(c1)OCO2)c1c(O)cc(O)cc1O | 22.5 | 22.4 | 104 |
| O=C1/C(=C/c2ccc3c(c2)OCO3)Oc2cc(O)cc(O)c21 | 220 | 224 | 58.4 |
| C=CCc1c(O)ccc2c1OC(c1ccc(O)c(OC)c1)CC2=O (racemic) |  |  | 85 |
| C=CCc1c(O)cc(O)c2c1OC(c1cccc(Cl)c1)CC2=O (racemic) |  |  | 76.7 |
| C=CCc1c(O)cc(O)c2c1OC(c1ccc(Cl)cc1)CC2=O (racemic) |  |  | 77.6 |
| C=CCc1c(O)cc(O)c2c1OC(c1ccc(OC)cc1)CC2=O (racemic) |  |  | 81 |
| C=CCc1c(O)cc(O)c2c1OC(c1cccc(Br)c1)CC2=O (racemic) |  |  | 78.8 |
| O=c1c(O)c(-c2ccc(O)c(O)c2)oc2cc(O)cc(O)c12 [QUERCETIN] |  | 245 | 91.3 |
